Laboratory results reported in ChEMBL document CHEMBL4334458, “Design, synthesis and antibacterial evaluation of novel 15-membered 11a-azahomoclarithromycin derivatives with the 1, 2, 3-triazole side chain” (Eur J Med Chem, 2019).
≈ marks a conversion by molar mass, not a printed value.

How the values were obtained:
Type in all cases: functional
Staphylococcus aureus [1] = assay: Antibacterial activity against methicillin-resistant Staphylococcus aureus ATCC 43300 incubated for 24 hrs by broth dilution method; settings: ATCC 43300, 24 h
Staphylococcus aureus [2] = assay: Antibacterial activity against penicillin-resistant Staphylococcus aureus ATCC 31007 incubated for 24 hrs by broth dilution method; settings: ATCC 31007, 24 h
Bacillus subtilis = assay: Antibacterial activity against penicillin-susceptible Bacillus subtilis ATCC 9372 incubated for 24 hrs by broth dilution method; settings: ATCC 9372, 24 h
Procedure, shortened: (§1)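 CLSI broth microdilution in cation-adjusted Mueller-Hinton broth. Twofold dilutions spanned 0.25–128 or 0.5–256 µg/mL, with CAM and AZM as controls. Log-phase bacteria were added and incubated 24 h at 37 °C. MIC was read by turbidity as the concentration of the last clear well.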

Pseudomonas aeruginosa = assay: Antibacterial activity against penicillin-susceptible Pseudomonas aeruginosa ATCC 27853 incubated for 24 hrs by broth dilution method; settings: ATCC 27853, 24 h; procedure, shortened: as §1
Streptococcus pneumoniae [3] = assay: Antibacterial activity against erythromycin-resistant Streptococcus pneumoniae AB11 expressing the ermB and mefA incubated for 24 hrs by broth dilution method
Streptococcus pyogenes [4] = assay: Antibacterial activity against erythromycin-resistant Streptococcus pyogenes 2 clinical isolate incubated for 24 hrs by broth dilution method
Streptococcus pyogenes [5] = assay: Antibacterial activity against erythromycin-susceptible Streptococcus pyogenes 1 clinical isolate incubated for 24 hrs by broth dilution method; procedure, shortened: as §1
Staphylococcus aureus [6] = assay: Ratio of MIC for CAM to MIC for test compound for antibacterial activity against penicillin-resistant Staphylococcus aureus ATCC 31007 incubated for 24 hrs by broth dilution method
Procedure, shortened: (§2)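 Ratio of clarithromycin MIC to compound MIC. Both MICs come from CLSI broth microdilution in cation-adjusted Mueller-Hinton broth with 2-fold dilutions, log-phase inoculum and 24 h at 37 °C, read by turbidity as the last clear well.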

Escherichia coli = assay: Antibacterial activity against penicillin-susceptible Escherichia coli ATCC 25922 incubated for 24 hrs by broth dilution method; settings: ATCC 25922, 24 h; procedure, shortened: as §1
Streptococcus pneumoniae [7] = assay: Antibacterial activity against erythromycin-resistant Streptococcus pneumoniae B1 expressing the ermB incubated for 24 hrs by broth dilution method
Streptococcus pneumoniae [8] = assay: Ratio of MIC for CAM to MIC for test compound for antibacterial activity against erythromycin-resistant Streptococcus pneumoniae AB11 expressing the ermB and mefA incubated for 24 hrs by broth dilution method; procedure, shortened: as §2
Streptococcus pyogenes [9] = assay: Ratio of MIC for CAM to MIC for test compound for antibacterial activity against erythromycin-resistant Streptococcus pyogenes 2 clinical isolate incubated for 24 hrs by broth dilution method; procedure, shortened: as §2
Staphylococcus aureus [10] = assay: Antibacterial activity against erythromycin-susceptible Staphylococcus aureus ATCC 25923 incubated for 24 hrs by broth dilution method; settings: ATCC 25923, 24 h; procedure, shortened: as §1

Compound `CCCCc1ccc(-c2cn(C[C@H]3COC(=O)[C@H](C)[C@@H](O[C@H]4C[C@@](C)(OC)[C@@H](O)[C@H](C)O4)[C@H](C)[C@@H](O[C@@H]4O[C@H](C)C[C@H](N(C)C)[C@H]4O)[C@](C)(OC)C[C@@H](C)[C@H](O)[C@H](C)CN3C)nn2)cc1` has an MIC (Staphylococcus aureus [1]) of over 256 µg/mL, an MIC (Staphylococcus aureus [2]) of 16 µg/mL (≈ 17.4 µM) and an MIC (Bacillus subtilis) of 8 µg/mL (≈ 8.71 µM). The MIC (Pseudomonas aeruginosa) was over 128 µg/mL, the MIC (Streptococcus pneumoniae [3]) was 16 µg/mL (≈ 17.4 µM) and the MIC (Streptococcus pyogenes [4]) was 16 µg/mL (≈ 17.4 µM). The MIC (Streptococcus pyogenes [5]) was 4 µg/mL (≈ 4.36 µM), the Ratio (Staphylococcus aureus [6]) was 8 - 16 and the MIC (Escherichia coli) was over 128 µg/mL. The MIC (Streptococcus pneumoniae [7]) was over 256 µg/mL, the Ratio (Streptococcus pneumoniae [8]) was 8 - 16 and the Ratio (Streptococcus pyogenes [9]) was 8 - 16. For the same compound, the MIC (Staphylococcus aureus [10]) was 16 µg/mL (≈ 17.4 µM).

`COc1ccc(-c2cn(C[C@H]3CN(C)C[C@@H](C)[C@@H](O)[C@H](C)C[C@@](C)(OC)[C@H](O[C@@H]4O[C@H](C)C[C@H](N(C)C)[C@H]4O)[C@@H](C)[C@H](O[C@H]4C[C@@](C)(OC)[C@@H](O)[C@H](C)O4)[C@@H](C)C(=O)O3)nn2)cc1` showed an MIC (Staphylococcus aureus [1]) of over 256 µg/mL, an MIC (Staphylococcus aureus [2]) of over 256 µg/mL and an MIC (Bacillus subtilis) of 1 µg/mL (≈ 1.12 µM). For the same compound, the MIC (Pseudomonas aeruginosa) was 64 µg/mL (≈ 71.7 µM), the MIC (Streptococcus pneumoniae [3]) was 256 µg/mL (≈ 287 µM) and the MIC (Streptococcus pyogenes [4]) was 128 µg/mL (≈ 143 µM). For the same compound, the MIC (Streptococcus pyogenes [5]) was 0.12 µg/mL (≈ 0.135 µM), the MIC (Escherichia coli) was 32 µg/mL (≈ 35.9 µM) and the MIC (Streptococcus pneumoniae [7]) was over 256 µg/mL. The MIC (Staphylococcus aureus [10]) was 1 µg/mL (≈ 1.12 µM).

`CO[C@]1(C)C[C@@H](C)[C@H](O)[C@H](C)CN(C)C[C@@H](COCc2cn(-c3cccc(C(F)(F)F)c3)nn2)OC(=O)[C@H](C)[C@@H](O[C@H]2C[C@@](C)(OC)[C@@H](O)[C@H](C)O2)[C@H](C)[C@H]1O[C@@H]1O[C@H](C)C[C@H](N(C)C)[C@H]1O` was tested, and the MIC (Staphylococcus aureus [1]) was 32 µg/mL (≈ 33.3 µM), the MIC (Staphylococcus aureus [2]) was 64 µg/mL (≈ 66.7 µM) and the MIC (Bacillus subtilis) was 2 µg/mL (≈ 2.08 µM). It also gave an MIC (Pseudomonas aeruginosa) of over 128 µg/mL, an MIC (Streptococcus pneumoniae [3]) of 16 µg/mL (≈ 16.7 µM) and an MIC (Streptococcus pyogenes [4]) of 32 µg/mL (≈ 33.3 µM). The MIC (Streptococcus pyogenes [5]) was 4 µg/mL (≈ 4.17 µM), the MIC (Escherichia coli) was 128 µg/mL (≈ 133 µM) and the MIC (Streptococcus pneumoniae [7]) was 32 µg/mL (≈ 33.3 µM). For the same compound, the MIC (Staphylococcus aureus [10]) was 8 µg/mL (≈ 8.33 µM).

For `CCCCc1ccc(-c2cn(C[C@@H]3COC(=O)[C@H](C)[C@@H](O[C@H]4C[C@@](C)(OC)[C@@H](O)[C@H](C)O4)[C@H](C)[C@@H](O[C@@H]4O[C@H](C)C[C@H](N(C)C)[C@H]4O)[C@](C)(OC)C[C@@H](C)[C@H](O)[C@H](C)CN3C)nn2)cc1`, the MIC (Staphylococcus aureus [1]) was 128 µg/mL (≈ 139 µM), the MIC (Staphylococcus aureus [2]) was 64 µg/mL (≈ 69.7 µM) and the MIC (Bacillus subtilis) was 32 µg/mL (≈ 34.8 µM). It also gave an MIC (Pseudomonas aeruginosa) of over 128 µg/mL, an MIC (Streptococcus pneumoniae [3]) of 64 µg/mL (≈ 69.7 µM) and an MIC (Streptococcus pyogenes [4]) of 16 µg/mL (≈ 17.4 µM). For the same compound, the MIC (Streptococcus pyogenes [5]) was 16 µg/mL (≈ 17.4 µM), the MIC (Escherichia coli) was 128 µg/mL (≈ 139 µM) and the MIC (Streptococcus pneumoniae [7]) was 64 µg/mL (≈ 69.7 µM). It also gave an MIC (Staphylococcus aureus [10]) of 128 µg/mL (≈ 139 µM).

For `CO[C@]1(C)C[C@@H](C)[C@H](O)[C@H](C)CN(C)C[C@@H](Cn2cc(-c3ccc(Cl)cc3)nn2)OC(=O)[C@H](C)[C@@H](O[C@H]2C[C@@](C)(OC)[C@@H](O)[C@H](C)O2)[C@H](C)[C@H]1O[C@@H]1O[C@H](C)C[C@H](N(C)C)[C@H]1O`, the MIC (Staphylococcus aureus [1]) was 64 µg/mL (≈ 71.4 µM), the MIC (Staphylococcus aureus [2]) was 64 µg/mL (≈ 71.4 µM) and the MIC (Bacillus subtilis) was 16 µg/mL (≈ 17.8 µM). For the same compound, the MIC (Pseudomonas aeruginosa) was over 128 µg/mL, the MIC (Streptococcus pneumoniae [3]) was 64 µg/mL (≈ 71.4 µM) and the MIC (Streptococcus pyogenes [4]) was 32 µg/mL (≈ 35.7 µM). The MIC (Streptococcus pyogenes [5]) was 2 µg/mL (≈ 2.23 µM), the MIC (Escherichia coli) was 128 µg/mL (≈ 143 µM) and the MIC (Streptococcus pneumoniae [7]) was 64 µg/mL (≈ 71.4 µM). It also gave an MIC (Staphylococcus aureus [10]) of 8 µg/mL (≈ 8.92 µM).

With `CO[C@]1(C)C[C@@H](C)[C@H](O)[C@H](C)CN(C)[C@H](Cn2cc(-c3ccc(Cl)cc3)nn2)COC(=O)[C@H](C)[C@@H](O[C@H]2C[C@@](C)(OC)[C@@H](O)[C@H](C)O2)[C@H](C)[C@H]1O[C@@H]1O[C@H](C)C[C@H](N(C)C)[C@H]1O` the MIC (Staphylococcus aureus [1]) was 64 µg/mL (≈ 71.4 µM), the MIC (Staphylococcus aureus [2]) was 64 µg/mL (≈ 71.4 µM) and the MIC (Bacillus subtilis) was 8 µg/mL (≈ 8.92 µM). For the same compound, the MIC (Pseudomonas aeruginosa) was over 128 µg/mL, the MIC (Streptococcus pneumoniae [3]) was 64 µg/mL (≈ 71.4 µM) and the MIC (Streptococcus pyogenes [4]) was 32 µg/mL (≈ 35.7 µM). For the same compound, the MIC (Streptococcus pyogenes [5]) was 8 µg/mL (≈ 8.92 µM), the MIC (Escherichia coli) was 128 µg/mL (≈ 143 µM) and the MIC (Streptococcus pneumoniae [7]) was 64 µg/mL (≈ 71.4 µM). For the same compound, the MIC (Staphylococcus aureus [10]) was 8 µg/mL (≈ 8.92 µM).

Compound `CO[C@]1(C)C[C@@H](C)[C@H](O)[C@H](C)CN(C)[C@@H](Cn2cc(-c3ccccc3)nn2)COC(=O)[C@H](C)[C@@H](O[C@H]2C[C@@](C)(OC)[C@@H](O)[C@H](C)O2)[C@H](C)[C@H]1O[C@@H]1O[C@H](C)C[C@H](N(C)C)[C@H]1O` has an MIC (Staphylococcus aureus [1]) of 256 µg/mL (≈ 297 µM), an MIC (Staphylococcus aureus [2]) of 256 µg/mL (≈ 297 µM) and an MIC (Bacillus subtilis) of 16 µg/mL (≈ 18.6 µM). It also gave an MIC (Pseudomonas aeruginosa) of over 128 µg/mL, an MIC (Streptococcus pneumoniae [3]) of 128 µg/mL (≈ 148 µM) and an MIC (Streptococcus pyogenes [4]) of 128 µg/mL (≈ 148 µM). It also gave an MIC (Streptococcus pyogenes [5]) of 2 µg/mL (≈ 2.32 µM), an MIC (Escherichia coli) of over 128 µg/mL and an MIC (Streptococcus pneumoniae [7]) of 256 µg/mL (≈ 297 µM). For the same compound, the MIC (Staphylococcus aureus [10]) was 32 µg/mL (≈ 37.1 µM).

`COc1ccc(-c2cn(C[C@@H]3CN(C)C[C@@H](C)[C@@H](O)[C@H](C)C[C@@](C)(OC)[C@H](O[C@@H]4O[C@H](C)C[C@H](N(C)C)[C@H]4O)[C@@H](C)[C@H](O[C@H]4C[C@@](C)(OC)[C@@H](O)[C@H](C)O4)[C@@H](C)C(=O)O3)nn2)cc1` gave an MIC (Staphylococcus aureus [1]) of 256 µg/mL (≈ 287 µM), an MIC (Staphylococcus aureus [2]) of 256 µg/mL (≈ 287 µM) and an MIC (Bacillus subtilis) of 64 µg/mL (≈ 71.7 µM). It also gave an MIC (Pseudomonas aeruginosa) of over 128 µg/mL, an MIC (Streptococcus pneumoniae [3]) of 128 µg/mL (≈ 143 µM) and an MIC (Streptococcus pyogenes [4]) of 64 µg/mL (≈ 71.7 µM). The MIC (Streptococcus pyogenes [5]) was 4 µg/mL (≈ 4.48 µM), the MIC (Escherichia coli) was over 128 µg/mL and the MIC (Streptococcus pneumoniae [7]) was 256 µg/mL (≈ 287 µM). For the same compound, the MIC (Staphylococcus aureus [10]) was 32 µg/mL (≈ 35.9 µM).
